CaV13 ICDI inh = Primary screen for inhibitors of IQ motif and Ca2+-dependent inactivation inhibitor domain binding in CACNA1D, Förster resonance energy transfer in living cells, …. HEK cells, CFP/YFP FRET ICDI-IQ, plate reader, 10 min; percent FRET-ratio fall versus neutral wells. inhibition, % at 12.3 µM. actives 0.098% (n = 340,000). AID 743397;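 active = mean replicate inhibition of at least 30% and at least 1% of replicates passing that level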;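 also: 0% = median of the neutral control wells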
GC-A act = GC-A (human) enzyme activation; P16066; HEK293 GC-A cells, cGMP TR-FRET, EC30 ANP; 0% at EC30 ANP, 100% saturating ANP; activation, % at 10 µM; actives 0.14% (n = 370,000); AID 1671463; in the data active = activation above about 40%
GC-B act = GC-B (human) receptor activation. P20594. HEK293-GC-B cells, CNP EC30, cGMP TR-FRET; 0% at EC30 CNP, 100% saturating CNP. activation, % at 10 µM. actives 0.11% (n = 370,000);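 active = activation at 10 µM reaching about 35% in either raw or pattern-adjusted values, limit read from the data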
FN deposition inh = fibronectin deposition inhibition; AH1F fibroblasts, Alexa488-fibronectin deposition fluorescence, overnight; inhibition, % at 12.6 µM; actives 0.086% (n = 350,000); AID 743247;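 active = mean inhibition across replicates of 30% or more, regardless of how many single replicates reach that level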;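 also: positive control wells lacked labelled fibronectin entirely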
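Assay system: AH1F fibroblasts assembling fluorescent fibronectin matrix; Amount: 10000 AH1F cells per well; Buffer or medium: DMEM, 2% serum; Probe or stimulus: Alexa488-fibronectin, 24 nM final in well; Doses: single compound dose, delivered by pin transfer; Incubation: 1 h adhesion, overnight exposure; Measured by: fluorescence 485/525 nm; Read-out: fibronectin deposition inhibition.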
CASP6 VEID inh = blocks human caspase-6 cleavage activity; P55212; purified caspase-6, Z-VEID-R110 cleavage fluorescence; inhibition, % at 12.5 µM; actives 0.53% (n = 350,000);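 active = mean inhibition across replicates at least about 35%, with every replicate also reaching that limit, limit read from the data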;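 also: 0% = median of neutral control wells and 100% = no fluorescence left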
NSD2 HMT inh = inhibitors of human histone methyltransferase NSD2; NSD2 peptide methylation, AlphaScreen, 120 min; O96028; inhibition, % at 12.5 µM; actives 0.54% (n = 310,000); AID 743445; in the data active = inhibition above about 50%
An asterisk follows results filed as active; x = no result shown. In the library only some 0.99% were active in any assay of this set; here they are far more common.

SMILES | CaV13 ICDI inh | GC-A act | GC-B act | FN deposition inh | CASP6 VEID inh | NSD2 HMT inh
Cc1nnc(NC(=O)c2cc(-c3ccco3)nc3ccccc23)s1 | -4.1 | -5.4 | -4.7 | 10.5 | 53.1* | 6.0
COCC#Cc1ccc2c(c1)O[C@@H](CN(C)C(=O)C1CCC1)[C@H](C)CN([C@@H](C)CO)S2(=O)=O | x | x | x | x | 0.1 | x
C[C@H]1CN([C@@H](C)CO)C(=O)c2c(c3ccccc3n2C)-c2ccccc2CO[C@@H]1CN(C)S(C)(=O)=O | x | x | x | 5.2 | -3.4 | x
C/C(Cl)=C\Cn1c(Nc2ccccc2)nc2c1c(=O)n(C)c(=O)n2C | x | 61.9* | 54.9* | x | x | -3.4
O=C(NCCN1CCCCC1)[C@H]1[C@H](CO)[C@H]2Cn3c(cccc3=O)[C@H]2N1Cc1ccccn1 | x | x | x | x | 1.0 | x
O=C(c1ccc2c(c1)OCO2)N1CCCC1 | -3.3 | x | x | -5.6 | x | -2.1
C[C@H](CO)N1C[C@H](C)[C@@H](CN(C)C(=O)Nc2ccc(F)cc2)Oc2c(NS(C)(=O)=O)cccc2C1=O | x | x | x | 13.8 | -0.2 | x
COc1cc(Nc2cc(C)n(-c3ccc(Cl)c(OC)c3)c(=O)c2)ccc1Cl | x | 10.6 | -0.3 | -6.9 | 3.7 | x
CCCCCCCCC(=O)c1c(OC)oc(C=O)cc1=O | 0.9 | -0.7 | 2.1 | 6.7 | 71.6* | 5.9
CCOc1ccc(C(=O)c2cc3ccc(O)cc3oc2=O)cc1 | 89.9* | -0.6 | -1.3 | 5.8 | -0.5 | -1.2
N#C[C@@H]1[C@@H](c2ccccc2-c2ccccc2)[C@H](CO)N1C(=O)NC1CCCCC1 | x | x | x | -3.1 | 0.1 | x
Cc1ccc(S(=O)(=O)N2CCCCC2)cc1C(=O)Nc1ccc(S(=O)(=O)Nc2ncccn2)cc1 | -15.2 | 0.2 | -0.9 | 2.0 | 51.1* | x
Cc1cc2c(NC(=O)Nc3ccc(F)cc3)cccc2nn1 | -11.1 | 2.5 | -2.5 | -14.0 | 67.6* | 0.7
CCOc1cc2c(C#N)c(N(CC)CC)nc(N)c2c(N)n1 | -9.0 | 9.0 | 0.1 | 9.9 | x | x
O=C(N[C@H]1CC[C@H](CCNS(=O)(=O)c2ccc(Cl)cc2)O[C@H]1CO)c1ccccn1 | x | x | x | 7.3 | -1.8 | x
O=C(COc1ccc(Cl)cc1Br)OCC(=O)c1ccc[nH]1 | -3.1 | 6.0 | -7.6 | -9.0 | 37.7* | 1.3
c1ccc(CCNc2ccccn2)nc1 | -6.9 | -5.7 | 1.7 | 4.4 | 0.9 | -0.5
Nc1cccnc1Oc1ccc(F)cc1 | 5.7 | -4.6 | -8.0 | -4.0 | 52.2* | 38.1
COc1ccc(CCNC(=O)c2c(C)noc2C)cc1 | -8.0 | -0.6 | 0.2 | x | 49.5* | 1.1
O=C(N[C@H]1CC[C@@H](CCNS(=O)(=O)Cc2ccccc2)O[C@@H]1CO)c1cnccn1 | x | x | x | 9.2 | 0.1 | x
CCOC(=O)C1=C(C)NC(=O)NC1c1ccco1 (stereo unspecified) | -7.7 | -0.3 | 0.8 | x | 46.4* | 4.6
COc1ccc(C(=O)NCC(c2ccco2)N2CCCC2)cc1S(=O)(=O)N1CCCCC1C (stereo unspecified) | -2.1 | -1.0 | 6.1 | -7.9 | 52.6* | 4.0
O=C(c1ccccc1)N1CCN(c2ccc(NCc3ccc4c(c3)OCO4)cc2)CC1 | 56.2* | 4.0 | -0.1 | 4.8 | 0.7 | x
CN(C)/C=C/C(=O)c1ccc(C(F)(F)F)cc1F | -0.6 | -1.4 | 6.0 | 12.8 | 1.7 | -3.9
CCOc1cccc(C(=O)Nc2ccc(N(CC)CC)cc2)c1 | -4.3 | -3.9 | -6.5 | 30.3* | x | x
SMILES | CaV13 ICDI inh | GC-A act | GC-B act | FN deposition inh | CASP6 VEID inh | NSD2 HMT inh
C[C@@H]1CN([C@@H](C)CO)C(=O)Cc2cc(NC(=O)NC3CCCCC3)ccc2O[C@@H]1CN(C)C(=O)Nc1cccc2ccccc12 | x | x | x | x | 0.8 | x
O=C1Cc2ccccc2C(=O)N1Nc1ccccc1 | -9.4 | -0.5 | -2.0 | 3.6 | 49.3* | x
O=C(O)c1cc([N+](=O)[O-])cc2c1C=Cc1ccccc1O2 | -10.3 | 2.2 | 6.2 | -15.2 | 38.4* | 4.5
Cc1nc2ccc(NC(=O)c3cc([N+](=O)[O-])cc([N+](=O)[O-])c3Cl)cc2s1 | -14.8 | 80.4* | 21.2 | -4.1 | -11.9 | -0.4
CCCN(C)C[C@@H]1Oc2cc(-c3ccccc3C)ccc2S(=O)(=O)N([C@@H](C)CO)C[C@@H]1C | x | x | x | 1.8 | x | x
CC(=O)N1CCN(c2ccc(NCc3ccc4c(c3)OCO4)cc2)CC1 | -5.0 | 1.6 | 7.4 | -3.2 | x | 6.6
CCNC(=O)Nc1ccc2c(c1)C(=O)N(C)[C@H]1CC[C@H](CC(=O)Nc3ccccc3OC)O[C@@H]1CO2 | x | x | x | 22.9 | 2.0 | x
COCCNC(=O)C[C@@H]1C[C@@H]2c3cc(NC(=O)Nc4ccccc4F)ccc3O[C@@H]2[C@@H](CO)O1 | x | x | x | -8.0 | x | x
Cc1cccc(-c2ccc([C@H]3[C@@H](CO)N4C(=O)CN(C(=O)c5cccnc5)C[C@@H]34)cc2)c1 | x | x | x | x | 0.2 | x
O=C1[C@H]2[C@@H](c3ccccc3)N[C@]3(CCCN(CC4CCCCC4)C3=O)[C@H]2C(=O)N1Cc1ccccc1 | -3.0 | 1.2 | 2.1 | 0.2 | 40.5* | x
COC(=O)C[C@H]1CC[C@H](NS(=O)(=O)c2ccccc2F)[C@H](CO)O1 | x | x | x | x | 2.2 | x
C[C@@H]1CN([C@@H](C)CO)C(=O)c2cc(C#CC3CCCCC3)cnc2O[C@H]1CN(C)C(=O)C1CCCCC1 | x | x | x | -15.1 | -1.8 | x
Oc1ccc(/C=N/Nc2ncnc3c2ncn3Cc2ccccc2)cc1O | 24.1 | -1.2 | 5.1 | 8.2 | 30.0 | 72.5*
CN(C)C(=O)c1ccc(-c2ccc(C3[C@@H]4CN(C(=O)C5CCCCC5)C[C@H]3N4)cc2)cc1 (stereo partly specified) | x | x | x | 6.4 | -2.3 | x
O=C(c1ccco1)c1coc2c1cc(O)c1ccccc12 | -3.8 | 3.7 | -1.3 | 5.1 | 46.7* | 12.5
CCS(=O)(=O)C1=NN2C(=N)/C(=C\c3ccc(OC(=O)c4ccco4)c(Br)c3)C(=O)N=C2S1 | x | x | x | x | x | 20.0
O=C(/C=C/c1ccco1)c1cccnc1 | -2.8 | 0.5 | -2.7 | -5.9 | 64.9* | 27.6
Cc1noc(C)c1S(=O)(=O)Nc1ccc2c(c1)C(=O)N([C@H](C)CO)C[C@H](C)[C@H](CN(C)Cc1ccc(Cl)c(Cl)c1)OCCCC[C@@H](C)O2 | x | x | x | x | 1.9 | x
N#Cc1ccc(-c2nc3ccc(Br)cn3c2Cc2ccccc2)cc1 | -10.4 | 29.4 | 35.3* | 6.0 | 2.2 | x
Cc1noc(C)c1S(=O)(=O)Nc1ccc2c(c1)C(=O)N([C@@H](C)CO)C[C@H](C)[C@@H](CN(C)S(=O)(=O)c1ccc(Cl)cc1)OCCCC[C@H](C)O2 | x | x | x | -0.2 | -1.0 | x
O=C(CCN1CCCCC1)NCC[C@@H]1CC[C@@H](NC(=O)C2CCC2)[C@H](CO)O1 | x | x | x | x | 3.1 | x
CN(C)CCC(=O)c1ccc(F)cc1 | -2.7 | 71.9* | 0.0 | -0.6 | -2.7 | 4.1
